Test [1] deals with Vero. As to the kind of experiment: In vitro antiviral activity against vaccinia(VV) virus was determined in african green monkey kidney (vero,V) expressed as virus rating. The format is functional, Chlorocebus sabaeus. In outline: (§1)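 Cell monolayers (18 h) infected with 320 TCID50 of virus. Compound was added within 15–30 min at half-log dilutions from 1000 to 1 μg/mL. After 72 h at 37 °C in 5% CO2, CPE was scored 0–4 by microscopy. VR = sum of (virus control − treated) scores, halved at partially toxic levels, divided by 10 × test cups per drug level.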

The subject of test [2] is Vero. Nature of the test: In vitro antiviral activity against parainfluenza type 3(para 3) virus was determined in african green monkey kidney (vero,V) expressed as virus rating. The format is functional, Chlorocebus sabaeus. Put shortly:
as §1

In test [3] the test system is Vero. Nature of the test: In vitro antiviral activity against herpes simplex type 1 (HSV-1) virus was determined in african green monkey kidney (vero,V) expressed as virus rating. The format is functional, Chlorocebus sabaeus. In outline: as §1
Test [4] deals with HEp-2. As to the kind of experiment: In vitro antiviral activity against herpes simplex type 1 (HSV-1) virus was determined in human laryngeal epithelioma (HEp-2,H)expressed as virus rating. Toxic level(320 ug/mL). The format is functional. In outline:
as §1

Test [5] deals with HEp-2. Nature of the test: In vitro antiviral activity against parainfluenza type 3 (para 3) virus was determined in human laryngeal epithelioma (HEp-2,H)expressed as virus rating. Toxic level(320 ug/mL). The format is functional. Put shortly: as §1
In test [6] the test system is Vero. Nature of the test: In vitro antiviral activity against parainfluenza type 3(para 3) virus was determined in african green monkey kidney (vero,V) expressed as virus rating. Toxic level(>1000 ug/mL). The format is functional, Chlorocebus sabaeus. In outline:
as §1

Test [7] relates to Vero. As to the kind of experiment: In vitro antiviral activity against vaccinia(VV) virus was determined in african green monkey kidney (vero,V) expressed as virus rating. Toxic level(>1000 ug/mL). The format is functional, Chlorocebus sabaeus. In outline: as §1
Test [8] has as its system HEp-2. As to the kind of experiment: In vitro antiviral activity against vaccinia(VV) virus was determined in human laryngeal epithelioma (HEp-2,H)expressed as virus rating. Toxic level(320 ug/mL). The format is functional. Put shortly: as §1
Test [9] relates to Vero. As to the kind of experiment: In vitro antiviral activity against herpes simplex type 1 (HSV-1) virus was determined in african green monkey kidney (vero,V) expressed as virus rating. Toxic level(>1000 ug/mL). The format is functional, Chlorocebus sabaeus. Put shortly: as §1
Test [10] deals with Vero. Nature of the test: In vitro antiviral activity against parainfluenza type 3(para 3) virus was determined in african green monkey kidney (vero,V) expressed as virus rating. Toxic level(320 ug/mL). Format: functional, Chlorocebus sabaeus. Put shortly:
as §1

For test [11], the system named is Vero. As to the kind of experiment: Percentage plaque reduction was determined against pichinde(PICH) virus in african green monkey kidney (vero,V).Toxic level(320 ug/mL). Format: functional, Chlorocebus sabaeus. In outline:
(§2)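 Infected Vero 24-well monolayers: virus adsorbed 1 h at 37 °C, then overlaid with agar holding dilutions of compound and incubated again at 37 °C with CO₂. Plaques were stained with crystal violet and counted. Inhibition was scored as % plaque reduction bands (10-30%, 31-60%, 61-90%), each tied to a drug concentration range.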

The subject of test [12] is Vero. As to the kind of experiment: Percentage plaque reduction was determined against rift valley fever(RVF) virus in african green monkey kidney (vero,V) at a conc of <25 ug/mL. Toxic level(320 ug/mL). The format is functional, Chlorocebus sabaeus.
Test [13] deals with Vero. Nature of the test: Percentage plaque reduction was determined against pichinde(PICH) virus in african green monkey kidney (vero,V). Format: functional, Chlorocebus sabaeus. In outline: as §2
Test [14] has as its system Vero. Nature of the test: In vitro antiviral activity against herpes simplex type 1 (HSV-1) virus was determined in african green monkey kidney (vero,V) expressed as virus rating. Toxic level(320 ug/mL). Format: functional, Chlorocebus sabaeus. In outline: as §1
Test [15] deals with Vero. Nature of the test: Percentage plaque reduction was determined against venezuelan equine encephalitis (VEE) virus in african green monkey kidney (vero,V) at a conc of 250-500 ug/mL. Toxic level(320 ug/mL). Format: functional, Chlorocebus sabaeus.
Test [16] relates to Vero. As to the kind of experiment: Percentage plaque reduction was determined against Sandfly fever (SF) virus in african green monkey kidney (vero,V) at a conc of 25-100 ug/mL. Toxic level(320 ug/mL). Format: functional, Chlorocebus sabaeus.
The test system of test [17] is Vero. Nature of the test: Percentage plaque reduction was determined against venezuelan equine encephalitis (VEE) virus in african green monkey kidney (vero,V) at a conc of 25-100 ug/mL. Toxic level(>1000 ug/mL). Format: functional, Chlorocebus sabaeus.
The subject of test [18] is Vero. As to the kind of experiment: Percentage plaque reduction was determined against venezuelan equine encephalitis (VEE) virus in african green monkey kidney (vero,V) at a conc of 100-250 ug/mL. Toxic level(>1000 ug/mL). The format is functional, Chlorocebus sabaeus.
The test system of test [19] is Vero. As to the kind of experiment: Percentage plaque reduction was determined against Sandfly fever (SF) virus in african green monkey kidney (vero,V) at a conc of 100-250 ug/mL. Toxic level(>1000 ug/mL). Format: functional, Chlorocebus sabaeus.
Test [20] concerns Vero. As to the kind of experiment: Percentage plaque reduction was determined against rift valley fever(RVF) virus in african green monkey kidney (vero,V) at a conc of 25-100 ug/mL. Toxic level(>1000 ug/mL). Format: functional, Chlorocebus sabaeus.
Test [21] relates to Vero. As to the kind of experiment: Percentage plaque reduction was determined against venezuelan equine encephalitis (VEE) virus in african green monkey kidney (vero,V) at a conc of 250-500 ug/mL. Toxic level(>1000 ug/mL). Format: functional, Chlorocebus sabaeus.
Test [22] has as its system Vero. As to the kind of experiment: Percentage plaque reduction was determined against rift valley fever(RVF) virus in african green monkey kidney (vero,V) at a conc of <25 ug/mL. Toxic level(>1000 ug/mL). Format: functional, Chlorocebus sabaeus.
Test [23] concerns Vero. Nature of the test: Percentage plaque reduction was determined against Sandfly fever (SF) virus in african green monkey kidney (vero,V) at a conc of 25-100 ug/mL. Toxic level(>1000 ug/mL). Format: functional, Chlorocebus sabaeus.
Test [24] relates to Vero. As to the kind of experiment: Percentage plaque reduction was determined against yellow fever(YF) virus in african green monkey kidney Toxic level(>1000 ug/mL). Format: functional, Chlorocebus sabaeus.
Test [25] deals with Vero. Nature of the test: 0 Percentage plaque reduction was determined against rift valley fever(RVF) virus in african green monkey kidney (vero,V) at a conc of 250-500 ug/mL. Toxic level(>1000 ug/mL). The format is functional, Chlorocebus sabaeus.
Test [26] deals with Vero. As to the kind of experiment: Percentage plaque reduction was determined against rift valley fever(RVF) virus in african green monkey kidney (vero,V) at a conc of 100-250 ug/mL. Toxic level(>1000 ug/mL). The format is functional, Chlorocebus sabaeus.
Test [27] concerns Vero. As to the kind of experiment: Percentage plaque reduction was determined against Sandfly fever (SF) virus in african green monkey kidney (vero,V) at a conc of 250-500 ug/mL. Toxic level(>1000 ug/mL). Format: functional, Chlorocebus sabaeus.
For test [28], the system named is Vero. As to the kind of experiment: Percentage plaque reduction was determined against venezuelan equine encephalitis (VEE) virus in african green monkey kidney (vero,V) at a conc of <25 ug/mL./Toxic level(>1000 ug/mL). The format is functional, Chlorocebus sabaeus.
Test [29] relates to Vero. Nature of the test: Percentage plaque reduction was determined against pichinde(PICH) virus in african green monkey kidney (vero,V). Toxic level(>1000 ug/mL); 31-60. Format: functional, Chlorocebus sabaeus. In outline:
as §2

Test [30] relates to Vero. Nature of the test: Percentage plaque reduction was determined against Sandfly fever (SF) virus in african green monkey kidney (vero,V) at a conc of <25 ug/mL. Toxic level(>1000 ug/mL). Format: functional, Chlorocebus sabaeus. Put shortly:
as §2

Take `CSc1ncnc2c([C@@H]3O[C@H](CO)[C@@H](O)[C@H]3O)n[nH]c12`: the Virus rating was 1.4 with Vero [1], 1.3 with Vero [2] and 0.8 with Vero [3].

Take `NC(=O)c1ncnc2c1cnn2C1O[C@H](CO)[C@@H](O)[C@H]1O` (stereo partly specified): the Virus rating with HEp-2 [4] is on record as 0; in the test on HEp-2 [5] it was 0; with Vero [6], 0; in the test on Vero [7] it was 0; in the test with HEp-2 [8] it was 0.2; in the test on Vero [9], 0.

For the compound `OC[C@H]1OC(n2ccc3c(Cl)ncnc32)[C@H](O)[C@@H]1O` (stereo partly specified), the results for the Virus rating with Vero [10] and in the test with Vero [14] were 0.1 and 0.2, respectively. In addition, the Plaque reduction was more than 90% with Vero [11]; more than 90% with Vero [12]; more than 90% in the test on Vero [13]; 0% in the test on Vero [15]; 90% with Vero [16].

Take `O=C1N=CN=C2C1C=NN2C1O[C@H](CO)[C@@H](O)[C@H]1O` (stereo partly specified): the Plaque reduction in the test on Vero [17], in the test on Vero [18], with Vero [19], in the test with Vero [20], with Vero [21] and with Vero [22] was 0% each time. The Plaque reduction with Vero [23], with Vero [24], in the test with Vero [25], in the test with Vero [26], in the test on Vero [27] and in the test on Vero [28] was 0% throughout. Besides, the Plaque reduction with Vero [29] is listed as 31%; in the test on Vero [30], 0%. Also, the Virus rating with Vero [9] was 0.

The record behind these values is ChEMBL document CHEMBL1122187, “Synthesis and antiviral activity of certain carbamoylpyrrolopyrimidine and pyrazolopyrimidine nucleosides” (1982).
